These results are taken from ChEMBL document CHEMBL4152384, “Pyrtriazoles, a Novel Class of Store-Operated Calcium Entry Modulators: Discovery, Biological Profiling, and in Vivo Proof-of-Concept Efficacy in Acute Pancreatitis” (J Med Chem, 2018).

The target of data set [1] is T1, Stromal interaction molecule 1 & 2/Calcium release-activated calcium channel protein 1 (Mus musculus) (UniProt Q8BWG9+P70302+P83093). Put plainly: Modulation of STIM1/STIM2/Orai1 in mouse BV2 cells assessed as induction of store-operated calcium entry by measuring residual activity at 10 uM preincubated for 30 mins followed by tBhQ-mediated Ca2+ depletion and Ca2+ re-addition to extracellular solution measured for 600 secs by Fluo-4 AM-based fluorometric assay relative to control. Format: cell-based.

In data set [2] the target is T2, Short transient receptor potential channel 1 & 3/Stromal interaction molecule 1/Calcium release-activated calcium channel protein 1 (Homo sapiens) (UniProt Q96D31+Q13507+Q13586+P48995). The data set is described as follows: Modulation of TRPC1/TRPC3/STIM1/Orai1 in HEK cells assessed as induction of store-operated calcium entry by measuring residual activity at 10 uM preincubated for 30 mins followed by tBhQ-mediated Ca2+ depletion and Ca2+ re-addition to extracellular solution measured for 600 secs by Fluo-4 AM-based fluorometric assay relative to control. It counts as cell-based.
T2 sequence (P48995 whole entry partner): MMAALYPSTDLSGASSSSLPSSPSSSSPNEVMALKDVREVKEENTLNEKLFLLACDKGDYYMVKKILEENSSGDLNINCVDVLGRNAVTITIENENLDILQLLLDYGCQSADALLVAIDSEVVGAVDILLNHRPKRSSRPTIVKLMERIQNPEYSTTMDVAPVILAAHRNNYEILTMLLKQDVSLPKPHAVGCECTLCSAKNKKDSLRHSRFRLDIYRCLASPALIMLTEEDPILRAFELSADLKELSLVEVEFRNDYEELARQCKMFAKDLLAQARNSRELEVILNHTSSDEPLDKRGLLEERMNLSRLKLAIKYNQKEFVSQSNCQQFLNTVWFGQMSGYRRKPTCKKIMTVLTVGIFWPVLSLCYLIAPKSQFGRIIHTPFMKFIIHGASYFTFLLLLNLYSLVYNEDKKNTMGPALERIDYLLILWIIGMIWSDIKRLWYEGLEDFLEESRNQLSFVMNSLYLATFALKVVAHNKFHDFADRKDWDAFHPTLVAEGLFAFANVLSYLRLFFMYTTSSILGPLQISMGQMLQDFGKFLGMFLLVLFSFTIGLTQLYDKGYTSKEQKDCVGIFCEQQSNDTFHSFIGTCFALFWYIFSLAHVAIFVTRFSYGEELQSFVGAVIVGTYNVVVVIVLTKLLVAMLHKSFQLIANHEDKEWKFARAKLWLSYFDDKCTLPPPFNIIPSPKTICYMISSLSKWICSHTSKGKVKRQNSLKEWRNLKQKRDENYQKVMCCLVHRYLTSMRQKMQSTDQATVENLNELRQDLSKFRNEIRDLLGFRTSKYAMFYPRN
T2 sequence (Q13507 whole entry partner): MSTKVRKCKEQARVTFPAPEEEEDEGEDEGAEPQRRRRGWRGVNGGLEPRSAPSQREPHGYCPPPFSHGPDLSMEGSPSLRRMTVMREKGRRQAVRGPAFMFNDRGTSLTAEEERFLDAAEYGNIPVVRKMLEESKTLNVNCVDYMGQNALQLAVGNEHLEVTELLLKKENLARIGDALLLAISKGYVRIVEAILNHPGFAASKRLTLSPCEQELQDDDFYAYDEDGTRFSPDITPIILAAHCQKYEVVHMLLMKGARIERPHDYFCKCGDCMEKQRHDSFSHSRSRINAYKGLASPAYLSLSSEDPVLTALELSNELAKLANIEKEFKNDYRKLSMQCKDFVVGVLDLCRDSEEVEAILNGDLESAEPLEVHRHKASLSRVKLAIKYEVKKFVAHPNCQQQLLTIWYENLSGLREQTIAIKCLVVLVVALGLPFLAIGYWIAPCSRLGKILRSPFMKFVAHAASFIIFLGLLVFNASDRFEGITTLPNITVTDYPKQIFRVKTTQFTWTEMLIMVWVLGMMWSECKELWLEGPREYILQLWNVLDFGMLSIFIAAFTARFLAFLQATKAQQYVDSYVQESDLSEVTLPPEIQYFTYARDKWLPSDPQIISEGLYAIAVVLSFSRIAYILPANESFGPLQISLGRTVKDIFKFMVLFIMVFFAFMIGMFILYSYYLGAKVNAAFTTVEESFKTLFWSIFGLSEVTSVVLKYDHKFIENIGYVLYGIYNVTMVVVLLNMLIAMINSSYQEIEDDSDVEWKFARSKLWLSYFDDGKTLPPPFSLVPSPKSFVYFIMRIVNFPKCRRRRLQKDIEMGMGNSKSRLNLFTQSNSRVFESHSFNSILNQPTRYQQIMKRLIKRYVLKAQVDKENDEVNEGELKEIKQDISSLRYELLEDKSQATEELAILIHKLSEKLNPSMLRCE
T2 sequence (Q13586 23-685 partner limits assumed): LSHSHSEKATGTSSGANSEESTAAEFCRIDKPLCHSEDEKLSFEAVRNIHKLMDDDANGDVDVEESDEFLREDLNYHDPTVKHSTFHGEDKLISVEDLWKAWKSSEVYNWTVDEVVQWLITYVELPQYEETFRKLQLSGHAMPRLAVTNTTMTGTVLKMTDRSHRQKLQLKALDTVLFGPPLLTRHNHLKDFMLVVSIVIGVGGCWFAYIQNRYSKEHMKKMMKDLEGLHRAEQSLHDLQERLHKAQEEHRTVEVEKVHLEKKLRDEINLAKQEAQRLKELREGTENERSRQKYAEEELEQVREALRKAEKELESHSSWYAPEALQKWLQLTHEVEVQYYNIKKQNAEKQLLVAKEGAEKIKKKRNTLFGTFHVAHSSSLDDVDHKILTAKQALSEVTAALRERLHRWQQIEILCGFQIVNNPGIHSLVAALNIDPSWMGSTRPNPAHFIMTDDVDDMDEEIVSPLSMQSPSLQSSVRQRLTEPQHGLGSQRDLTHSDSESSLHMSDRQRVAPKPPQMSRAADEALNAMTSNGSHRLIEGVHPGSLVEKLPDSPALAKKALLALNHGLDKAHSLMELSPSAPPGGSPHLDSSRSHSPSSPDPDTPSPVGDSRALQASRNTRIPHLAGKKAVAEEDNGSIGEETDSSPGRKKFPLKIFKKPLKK
T2 sequence (Q96D31 whole entry): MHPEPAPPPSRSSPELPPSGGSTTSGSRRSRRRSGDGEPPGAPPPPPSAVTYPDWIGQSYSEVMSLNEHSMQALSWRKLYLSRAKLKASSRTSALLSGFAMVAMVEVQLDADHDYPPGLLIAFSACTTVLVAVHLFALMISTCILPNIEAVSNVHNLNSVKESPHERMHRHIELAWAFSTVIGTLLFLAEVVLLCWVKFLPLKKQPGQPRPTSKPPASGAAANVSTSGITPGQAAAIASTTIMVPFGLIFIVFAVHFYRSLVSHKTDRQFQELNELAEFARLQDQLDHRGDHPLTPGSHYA

Data set [3] has as its system Jurkat. Put plainly: Induction of store-operated calcium entry in human Jurkat cells assessed as induction of store-operated calcium entry by measuring residual activity at 10 uM preincubated for 30 mins followed by tBhQ-mediated Ca2+ depletion and Ca2+ re-addition to extracellular solution measured for 600 secs by Fluo-4 AM-based fluorometric assay relative to control. Format: cell-based.

Data set [4] in a line: Induction of store-operated calcium entry in human Jurkat cells assessed as induction of store-operated calcium entry by measuring residual activity preincubated for 30 mins followed by tBhQ-mediated Ca2+ depletion and Ca2+ re-addition to extracellular solution measured for 600 secs by Fluo-4 AM-based fluorometric assay relative to control. Format: cell-based.
Data set [5] in a line: Cytotoxicity against HEK cells assessed as cell viability at 10 uM by MTT assay relative to control. It counts as cell-based. To be noted: human, read-out: Activity. A digest of the protocol: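 Hek cells treated 24 h with compound at 10 μM; viability determined by MTT assay.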
For orientation: Tetrazolium assays rely on reduction of a dye to a coloured formazan, in cell work by metabolically active cells.

Data set [6] has as its target Transient receptor potential cation channel subfamily V member 1 (Homo sapiens) (UniProt Q8NER1). Put plainly: Antagonist activity at TRPV1 (unknown origin) expressed in HEK cells assessed as inhibition of capsaicin-induced calcium increase at 10 uM by fura-2-based assay. It counts as cell-based. A digest of the protocol: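 TRPV1-overexpressing Hek cells; calcium rise evoked by capsaicin (100 nM), test compounds at 10 μM; peak amplitude read out; mean ± SEM of 600 cells from 30 plates on four separate experimental days.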

Data set [7] has as its target Transient receptor potential cation channel subfamily M member 8 (Homo sapiens) (UniProt Q7Z2W7). The data set is described as follows: Antagonist activity at TRPM8 (unknown origin) expressed in HEK cells assessed as inhibition of menthol -mediated calcium increase at 10 uM by fura-2-based assay. Format: cell-based. In outline:
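TRPM8-overexpressing Hek cells; calcium rise evoked by menthol (100 μM), test compounds at 10 μM; peak amplitude read out; mean ± SEM of 600 cells from 30 plates on four separate experimental days.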

Data set [8] can be described thus: Metabolic stability in CD1 mouse plasma assessed as residual compound level at 50 uM after 30 mins by LC-UV analysis. It counts as ADME, cell-free. To be noted: read-out: Stability. A digest of the protocol: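 Compounds incubated in mouse plasma for 30 min; percentage of residual substrate determined.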
Data set [9] has as its target T1, Stromal interaction molecule 1 & 2/Calcium release-activated calcium channel protein 1 (Mus musculus). The data set is described as follows: Modulation of STIM1/STIM2/Orai1 in mouse BV2 cells assessed as induction of store-operated calcium entry by measuring residual activity at 100 uM preincubated for 30 mins followed by tBhQ-mediated Ca2+ depletion and Ca2+ re-addition to extracellular solution measured for 600 secs by Fluo-4 AM-based fluorometric assay relative to control. It counts as cell-based.

The target in data set [10] is T2, Short transient receptor potential channel 1 & 3/Stromal interaction molecule 1/Calcium release-activated calcium channel protein 1 (Homo sapiens). Put plainly: Modulation of TRPC1/TRPC3/STIM1/Orai1 in HEK cells assessed as induction of store-operated calcium entry by measuring residual activity at 100 uM preincubated for 30 mins followed by tBhQ-mediated Ca2+ depletion and Ca2+ re-addition to extracellular solution measured for 600 secs by Fluo-4 AM-based fluorometric assay relative to control. Format: cell-based.

Data set [11] has as its system Jurkat. Put plainly: Induction of store-operated calcium entry in human Jurkat cells assessed as induction of store-operated calcium entry by measuring residual activity at 100 uM preincubated for 30 mins followed by tBhQ-mediated Ca2+ depletion and Ca2+ re-addition to extracellular solution measured for 600 secs by Fluo-4 AM-based fluorometric assay relative to control. Format: cell-based.

Data set [12] deals with Short transient receptor potential channel 1 & 3/Stromal interaction molecule 1/Calcium release-activated calcium channel protein 1 (Homo sapiens, UniProt P48995+Q13507+Q13586+Q96D31). Put plainly: Modulation of TRPC1/TRPC3/STIM1/Orai1 in HEK cells assessed as induction of store-operated calcium entry by measuring residual activity preincubated for 30 mins followed by tBhQ-mediated Ca2+ depletion and Ca2+ re-addition to extracellular solution measured for 600 secs by Fluo-4 AM-based fluorometric assay relative to control. It counts as cell-based.

Data set [13] is described as follows: Drug metabolism in CD1 mouse liver microsomes assessed as ester group hydrolysis at 50 uM after 60 mins in presence of NADPH/UDPGA. It counts as ADME, microsome. As to conditions: 1 h. In general terms: Liver microsomes are vesicles of endoplasmic reticulum, rich in cytochrome P450 enzymes.
Data set [14] in a line: Drug metabolism in CD1 mouse liver microsomes assessed as ester group hydrolysis at 50 uM after 60 mins in absence of NADPH/UDPGA. It counts as ADME, microsome. To be noted: 1 h.
A short description of data set [15]: Metabolic stability in CD1 mouse liver S9 fraction assessed as residual compound level at 50 uM after 1 hr. It counts as ADME, subcellular. To be noted: read-out: Stability. In outline:
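Hydrolytic stability measured in mouse liver S9 fraction; residual substrate quantified after 1 h incubation.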

Data set [16] can be described thus: Drug metabolism in CD1 mouse liver microsomes assessed as 1-(4-(4-(3-Carboxyphenyl)-1H-1,2,3-triazol-1-yl)phenyl)-5-(trifluoromethyl)-1H-pyrazole-4-carboxylic Acid metabolite formation at 50 uM after 60 mins by mass spectroscopic analysis. Format: ADME, microsome.
Data set [17] relates to voltage-gated calcium channel (Mus musculus). The data set is described as follows: Antagonist activity at voltage-gated calcium channels in C57/BL6 mouse cerebellar granule cells assessed as inhibition of KCl-induced voltage dependent calcium entry at 10 uM by fura-2-based assay.
Data set [18] shares this test system. The data set is described as above. This is another data set of the same source.

Active and inactive are the calls of the source. The rule behind the calls is not given here. Bounds are passed on as bounds.

A word on the IC50: it is the midpoint of a concentration-inhibition curve.

Transient receptor potential cation channel subfamily M member 8 (Homo sapiens), sequence (Q7Z2W7 whole entry, looked up): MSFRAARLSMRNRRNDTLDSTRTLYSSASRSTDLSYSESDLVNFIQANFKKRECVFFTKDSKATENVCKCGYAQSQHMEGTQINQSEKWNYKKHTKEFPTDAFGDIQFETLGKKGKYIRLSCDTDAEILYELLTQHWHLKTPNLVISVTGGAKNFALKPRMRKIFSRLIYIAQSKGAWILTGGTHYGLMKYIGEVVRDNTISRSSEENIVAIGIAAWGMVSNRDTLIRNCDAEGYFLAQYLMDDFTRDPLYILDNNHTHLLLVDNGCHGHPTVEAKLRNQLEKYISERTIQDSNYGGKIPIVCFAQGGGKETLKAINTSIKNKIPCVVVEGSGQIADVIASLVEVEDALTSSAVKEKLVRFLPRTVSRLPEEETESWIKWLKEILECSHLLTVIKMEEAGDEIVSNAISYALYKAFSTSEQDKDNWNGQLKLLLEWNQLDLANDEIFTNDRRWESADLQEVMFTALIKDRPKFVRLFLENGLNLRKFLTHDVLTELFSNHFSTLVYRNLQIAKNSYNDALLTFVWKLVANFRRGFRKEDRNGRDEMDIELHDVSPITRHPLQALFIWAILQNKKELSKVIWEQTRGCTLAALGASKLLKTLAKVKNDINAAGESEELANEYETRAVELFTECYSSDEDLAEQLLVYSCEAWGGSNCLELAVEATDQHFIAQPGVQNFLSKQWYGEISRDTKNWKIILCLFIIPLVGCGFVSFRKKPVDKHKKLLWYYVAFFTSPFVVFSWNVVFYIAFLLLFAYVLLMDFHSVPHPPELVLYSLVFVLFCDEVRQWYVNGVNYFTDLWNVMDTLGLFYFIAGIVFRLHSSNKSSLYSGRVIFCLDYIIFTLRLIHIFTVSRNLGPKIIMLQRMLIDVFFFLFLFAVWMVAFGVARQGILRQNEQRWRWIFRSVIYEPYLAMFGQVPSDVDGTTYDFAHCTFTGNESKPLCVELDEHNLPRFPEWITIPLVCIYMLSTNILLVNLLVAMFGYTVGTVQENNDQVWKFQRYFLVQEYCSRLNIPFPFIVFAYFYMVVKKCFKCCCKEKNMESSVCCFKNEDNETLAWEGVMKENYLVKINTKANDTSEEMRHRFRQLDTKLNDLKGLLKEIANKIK
Transient receptor potential cation channel subfamily V member 1 (Homo sapiens), sequence (Q8NER1 whole entry): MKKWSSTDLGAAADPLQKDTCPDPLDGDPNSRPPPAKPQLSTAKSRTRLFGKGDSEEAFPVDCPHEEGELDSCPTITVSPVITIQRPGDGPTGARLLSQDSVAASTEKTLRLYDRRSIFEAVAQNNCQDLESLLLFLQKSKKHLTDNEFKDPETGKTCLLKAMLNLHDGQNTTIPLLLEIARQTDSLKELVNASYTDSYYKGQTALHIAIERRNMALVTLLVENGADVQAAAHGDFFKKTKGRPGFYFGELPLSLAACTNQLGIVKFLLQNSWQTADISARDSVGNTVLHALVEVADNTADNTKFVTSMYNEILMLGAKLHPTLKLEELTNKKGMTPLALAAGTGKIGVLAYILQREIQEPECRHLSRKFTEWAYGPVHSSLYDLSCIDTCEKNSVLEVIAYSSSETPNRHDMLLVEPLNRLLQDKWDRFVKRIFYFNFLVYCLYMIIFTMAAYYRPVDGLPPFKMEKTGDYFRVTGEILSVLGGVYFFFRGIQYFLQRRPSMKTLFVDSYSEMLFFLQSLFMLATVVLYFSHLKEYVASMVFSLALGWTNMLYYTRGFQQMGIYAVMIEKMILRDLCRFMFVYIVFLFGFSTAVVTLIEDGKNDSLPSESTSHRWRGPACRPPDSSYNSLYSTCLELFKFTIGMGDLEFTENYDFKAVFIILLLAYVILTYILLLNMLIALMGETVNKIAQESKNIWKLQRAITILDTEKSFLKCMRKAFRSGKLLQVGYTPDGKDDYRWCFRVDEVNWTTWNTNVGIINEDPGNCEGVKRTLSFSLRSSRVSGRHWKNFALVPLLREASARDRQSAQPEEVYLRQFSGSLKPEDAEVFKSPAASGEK

On to `CCOC(=O)c1cnn(-c2ccc(NC(=O)C(Cl)=C(Cl)Cl)cc2)c1C(F)(F)F`, for which the Activity in data set [1] turned out to be 40.7%; in [2], 8.9%; with Jurkat [3], 6.1%. The IC50 in data set [4] amounted to 300 nM. Further, in data set [5], the viability at 10 µM was found to be 28.6%. In addition, the inhibition entry in data set [6] and in data set [7] was “inactive” each time. For the same compound, in data set [8], the remaining at 0.5 h, 50 µM is 20.4%. The residual activity (in [9]; in [10]; in the data set on Jurkat [11]) was < 100% in each case.
Consider `O=C(O)c1cccc(-c2cn(-c3ccc(-n4ncc(C(=O)OCc5ccccc5)c4C(F)(F)F)cc3)nn2)c1`, for which the Activity in data set [2] turned out to be 10.5%. In [5], the viability at 10 µM was found to be 82.2%.
In the case of `O=C(O)c1cccc(-c2cn(-c3ccc(-n4nc(C(F)(F)F)cc4C(F)(F)F)cc3)nn2)c1`, the Activity in data set [1] came out at 61.3%; in [2] it was 53%; in the data set on Jurkat [3], 61.7%.
In the case of `CCOC(=O)c1cnn(-c2ccc(-n3cc(-c4ccc(C(=O)O)cc4)nn3)cc2)c1C(F)(F)F`, the Activity in data set [1] is 59.9%; in data set [2], 52.1%; in the data set with Jurkat [3], 67.7%.
For `CCOC(=O)c1cnn(-c2ccc(-c3cn(-c4cccc(C(=O)O)c4)nn3)cc2)c1C(F)(F)F`, the Activity in data set [1] amounted to 56.7%; in [2], 30%; in the data set on Jurkat [3], 36.3%.
The corresponding values for `CCOC(=O)c1cnn(-c2ccc(-c3cn(-c4ccncc4F)nn3)cc2)c1C(F)(F)F` are 62.3%, 81.4% and 67.1%.
Turning to `NC(=O)c1cnn(-c2ccc(-n3cc(-c4cccc(C(=O)O)c4)nn3)cc2)c1C(F)(F)F`, the Activity in data set [2] was > 90%.
Still for that read-out and setting: the figure for `CCOC(=O)c1cnn(-c2ccc(-c3cn(-c4cccc(CO)c4)nn3)cc2)c1C(F)(F)F` is > 90%.
Take `CCOC(=O)c1cnn(-c2ccc(-c3cn(CCCC(=O)O)nn3)cc2)c1C(F)(F)F`: the Activity worked out at 69.9% in data set [1], 95.5% in data set [2] and 80.9% in the data set on Jurkat [3].
For the compound `CC(C)NC(=O)c1cnn(-c2ccc(-n3cc(-c4cccc(C(=O)O)c4)nn3)cc2)c1C(F)(F)F`, the Activity in [2] was > 90%.
Turning to `CCOC(=O)c1cnn(-c2ccc(-n3cc(-c4cccc(N)c4)nn3)cc2)c1C(F)(F)F`, the Activity in data set [1] is 65.3%; in data set [2] it was 81.7%; in the data set with Jurkat [3], 89.3%.
For the compound `CC(C)OC(=O)c1cnn(-c2ccc(-n3cc(-c4cccc(C(=O)O)c4)nn3)cc2)c1C(F)(F)F`, the Activity in data set [2] was determined as 3.5%. Besides, in [12], the IC50 was 3100 nM. The viability at 10 µM in [5] was 87.2%. Moreover, the inhibition result in data set [6], in data set [7], in data set [17] and in data set [18] was “inactive” throughout. In data set [8], the remaining at 0.5 h, 50 µM worked out at 87.7%. The Drug metabolism result is recorded as “Metabolite_Detected” in data set [13], “Metabolite_Detected” in data set [14] and “Metabolite_Notdetected” in data set [16]. For the same compound, the remaining at 1 h, 50 µM in data set [15] came out at 81.3%.
For `COC(=O)c1cnn(-c2ccc(-n3cc(-c4cccc(C(=O)O)c4)nn3)cc2)c1C(F)(F)F`, in data set [2], the Activity came out at 7.9%. In [5], the viability at 10 µM was 69.2%. The remaining at 0.5 h, 50 µM in [8] stood at 6.5%.
Consider `CCOC(=O)c1cnn(-c2ccc(C(=O)Nc3cccc(C(=O)O)c3)cc2)c1C(F)(F)F`, for which the Activity in data set [2] is > 90%.
Still for that read-out and setting: to `CCOC(=O)c1cnn(-c2ccc(-c3cn(-c4cccc(C(C)=O)c4)nn3)cc2)c1C(F)(F)F` belongs > 90%.
Regarding `CCOC(=O)c1cnn(-c2ccc(NC(=O)c3cccc(C(=O)O)c3)cc2)c1C(F)(F)F`, the Activity in data set [2] worked out at 63.5%. Also, the viability at 10 µM in data set [5] is 65.9%.
For `CCOC(=O)c1cnn(-c2ccc(-n3cc(-c4ccc(O)c(OC)c4)nn3)cc2)c1C(F)(F)F`, the values for the Activity (in data set [1]; in data set [2]; in the data set on Jurkat [3]) were 65%, 43.2% and 21.6%, respectively.
Turning to `O=C(Nc1ccc(-n2nc(C(F)(F)F)cc2C(F)(F)F)cc1)c1ccncc1F`, in data set [2], the Activity amounted to 10.3%. For the same compound, the half-maximal inhibitory concentration (IC50) in data set [12] was determined as 300 nM. In addition, the viability at 10 µM in data set [5] came out at 70.3%. Besides, the inhibition entry in [6] and in data set [7] was “Active” each time.
As for `CCOC(=O)c1cnn(-c2ccc(-c3cn(-c4ccc(C(=O)O)cc4)nn3)cc2)c1C(F)(F)F`, the Activity in [1] came out at 69.5%; in [2], 69.3%; in the data set on Jurkat [3], 60.3%.
Consider `CCOC(=O)c1cnn(-c2ccc(-c3cn(-c4cccc(N)c4)nn3)cc2)c1C(F)(F)F`, for which the Activity came out at 61.3% in data set [1], 73.2% in [2] and 85.4% with Jurkat [3].
`CCOC(=O)c1cnn(-c2ccc(-n3cc(-c4cccc(C(=O)OC)c4)nn3)cc2)c1C(F)(F)F`: the Activity in data set [2] was > 90%.
Turning to `CCOC(=O)c1cnn(-c2ccc(-n3cc(-c4cccc(C(=O)NS(C)(=O)=O)c4)nn3)cc2)c1C(F)(F)F`, in [2], the Activity was > 90%.
As to `CCOC(=O)c1cnn(-c2ccc(-n3cc(-c4cccc(C(=O)NO)c4)nn3)cc2)c1C(F)(F)F`, in data set [2], the Activity was 6.4%. Further, the viability at 10 µM in data set [5] is 67.5%.
Take `CCOC(=O)c1cnn(-c2ccc(-n3cc(-c4cccc(S(N)(=O)=O)c4)nn3)cc2)c1C(F)(F)F`: in data set [2], the Activity came to 83.6%.
For `O=C(O)c1cccc(-c2cn(-c3ccc(-n4ncc(C(=O)O)c4C(F)(F)F)cc3)nn2)c1`, the Activity in data set [2] is > 90%.
